Source: paper PMC6105387 (Journal of clinical pharmacology, 2018)

Key:
[1] = Population pharmacokinetic model; type: in vivo, human
Procedure, shortened: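 Whole blood sampled 0–12 h post-dose and assayed by chemiluminescent microparticle immunoassay. Compartment models with first-order absorption; between-subject variability exponential, log-normal; categorical covariates as fractional change. Precision from 1000 bootstrap replicates (median, 95% percentile).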

[2] = metabolites excreted through the biliary route; cited from earlier work

magnitude of BSV on CL/F ([1]; after inclusion of covariates): 37%
magnitude of BSV on V/F ([1]; after inclusion of covariates): 76.7%
Individual base model estimated apparent clearance CL/F, mean ([1]; extensive metabolizers (CEMCYP3A5)): 45.0 L/h
Individual base model estimated apparent clearance CL/F, mean ([1]; intermediate metabolizers (CIMCYP3A5)): 29.5 L/h
Individual base model estimated apparent clearance CL/F, mean ([1]; poor metabolizers (CPMCYP3A5)): 19.8 L/h
magnitude of BSV on CL/F ([1]; before inclusion of covariates): 46.6%
magnitude of BSV on V/F ([1]; before inclusion of covariates): 83.2%
increase in CL/F compared to cPMCYP3A5 ([1]; cEMCYP3A5): ~2 fold
Typical value of CL/F ([1]; cEMCYP3A5, final model): 44.3 L.hr^1
increase in CL/F compared to cPMCYP3A5 ([1]; cIMCYP3A5): ~1.5 fold
Typical value of CL/F ([1]; cIMCYP3A5, final model): 28.6 L.hr^1
Typical value of CL/F ([1]; cPMCYP3A5, final model): 19.7 L.hr^1
BSV CL/F - η1, between-subject variability, estimate ([1]; final model): 37.0 CV%
BSV CLp/F - η3, between-subject variability, estimate ([1]; final model): 48.6 CV%
BSV V/F - η2, between-subject variability, estimate ([1]; final model): 76.7 CV%
BSV ka - η4, between-subject variability, estimate ([1]; final model): 69.4 CV%
Lag time - θlag, estimate ([1]; final model): 0.828 h
Residual variability, proportional error - ε1, estimate ([1]; final model): 9.00
ka - θka, absorption rate, estimate ([1]; final model): 4.21 h⁻¹
Vd/F ([1]; human, whole blood, oral): 234 L
clearance ([1]; human, whole blood, oral, 2.5 mg): 328 mL/min
clearance ([1]; human, whole blood, oral, 3.9 mg): 477 mL/min
clearance ([1]; human, whole blood, oral, 5.7 mg): 738 mL/min
BSV V/F - η2, bootstrap median ([1]; nonparametric bootstrap n=1000): 76.0 CV%
BSV ka - η4, bootstrap median ([1]; nonparametric bootstrap n=1000): 68.6 CV%
Lag time - θlag, bootstrap median ([1]; nonparametric bootstrap n=1000): 0.830 h
Residual variability, proportional error - ε1, bootstrap median ([1]; nonparametric bootstrap n=1000): 8.90
V/F - θV/F, bootstrap median ([1]; nonparametric bootstrap n=1000): 231 L
Vp/F - θVp/F, bootstrap median ([1]; nonparametric bootstrap n=1000): 404 L
ka - θka, bootstrap median ([1]; nonparametric bootstrap n=1000): 4.14 h⁻¹
CL/F - θCL/F, bootstrap median ([1]; nonparametric bootstrap n=1000, poor metabolizers): 19.6 L/h
Compound: C=CC[C@@H]1/C=C(\C)C[C@H](C)C[C@H](OC)[C@H]2O[C@@](O)(C(=O)C(=O)N3CCCC[C@H]3C(=O)O[C@H](/C(C)=C/[C@@H]3CC[C@@H](O)[C@H](OC)C3)[C@H](C)[C@@H](O)CC1=O)[C@H](C)C[C@@H]2OC [tacrolimus, Tacrolimus]
parent drug remaining unchanged [2]: less than 1%
